For 13 molecules, Activity, Efficacy and EC50 results are on record in ChEMBL document CHEMBL2434839, “Isoxazole derivatives as potent transient receptor potential melastatin type 8 (TRPM8) agonists” (Eur J Med Chem, 2013).

Active and inactive are the calls of the source. No cut-off for these calls is given here.

Assay [1] deals with Mus musculus. The assay can be described thus: Potentiation of acetone-induced cold allodynic response in Swiss CD-1 mouse chronic constriction injury model applied topically 20 mins prior to acetone-challenge. Type of assay: functional, organism-based. The procedure, abridged: (§1)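 Male Swiss CD1 mice (30–35 g) with sciatic nerve chronic constriction injury under xylazine/ketamine i.p. Day 14: 50 µl of compound at 20% w/v in absolute ethanol applied topically to the operated paw (vehicle: ethanol). After 20 min, acetone applied. Brisk paw withdrawals counted in three 2-min windows about 5 min apart, as totals and per phase. n = 6 per group.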

For assay [2], the system named is Mus musculus. Put plainly: Potentiation of acetone-induced cold allodynic response in Swiss CD-1 mouse chronic constriction injury model applied topically 20 mins prior to acetone-challenge measured for 7 to 9 mins post acetone-challenge. Type of assay: functional, organism-based. The procedure, abridged:
as §1

Assay [3] concerns F11. The assay can be described thus: Agonist activity at TRPM8 in differentiated rat/mouse F11 cells assessed as increase in intracellular Ca2+ level at 0.01 to 30 uM by Fura-2-AM based fluorescence assay relative to menthol. Type of assay: cell-based. The procedure, abridged:
(§2)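 Differentiated F11 cells (≥72 h in 2% FBS plus retinoic acid) in Normal Krebs, pH 7.4, room temperature. Compounds perfused over the stated ranges. Fura-2 340/380 nm ratio read every 3 s after background correction. Peak F/F0 normalized to the maximal menthol response for efficacy. For potency, F/F0 was normalized to each compound's own maximum and fitted to y = max/(1 + […])^n.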

A short description of assay [4]: (§3) Agonist activity at TRPM8 in differentiated rat/mouse F11 cells assessed as increase in intracellular Ca2+ level by Fura-2-AM based fluorescence assay. Type of assay: cell-based. Summed up:
(§4)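 In differentiated F11 cells, L-menthol was perfused for 20 s at 1–300 µM in Normal Krebs, pH 7.4, room temperature. Fura-2 340/380 ratio was imaged every 3 s as F/F0. EC50 came from a fit to y = max/(1 + x/EC50)^n. Mean ± SEM of 23–28 determinations over at least 3 sessions.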

Assay [5] has as its system F11. The description is as §3. Type of assay: cell-based. Summed up: as §4
In assay [6] the test system is Mus musculus. Put plainly: Potentiation of acetone-induced cold allodynic response in Swiss CD-1 mouse chronic constriction injury model applied topically 20 mins prior to acetone-challenge measured up to 2 mins post acetone-challenge. Type of assay: functional, organism-based. Summed up: as §1
Assay [7] concerns Mus musculus. The assay can be described thus: Potentiation of acetone-induced cold allodynic response in Swiss CD-1 mouse chronic constriction injury model applied topically 20 mins prior to acetone-challenge measured for 14 to 16 mins post acetone-challenge. Type of assay: functional, organism-based. Summed up:
as §1

For assay [8], the system named is F11. Put plainly: Agonist activity at TRPM8 in differentiated rat/mouse F11 cells assessed as increase in intracellular Ca2+ level at 1 to 100 uM by Fura-2-AM based fluorescence assay relative to menthol. Type of assay: cell-based. Summed up:
as §2

In assay [9] the test system is F11. Put plainly: Agonist activity at TRPM8 in differentiated rat/mouse F11 cells assessed as increase in intracellular Ca2+ level at 0.01 to 100 uM by Fura-2-AM based fluorescence assay relative to menthol. Type of assay: cell-based. Summed up: as §2
Assay [10] deals with F11. Put plainly: Agonist activity at TRPM8 in differentiated rat/mouse F11 cells assessed as increase in intracellular Ca2+ level at 0.1 to 300 uM by Fura-2-AM based fluorescence assay relative to menthol. Type of assay: cell-based. Summed up:
as §2

For assay [11], the system named is F11. Put plainly: Agonist activity at TRPM8 in differentiated rat/mouse F11 cells assessed as increase in intracellular Ca2+ level at 10 to 1000 uM by Fura-2-AM based fluorescence assay relative to menthol. Type of assay: cell-based. Summed up: as §2
For assay [12], the system named is F11. Put plainly: Agonist activity at TRPM8 in differentiated rat/mouse F11 cells assessed as increase in intracellular Ca2+ level at 0.001 to 30 uM by Fura-2-AM based fluorescence assay relative to menthol. Type of assay: cell-based. The procedure, abridged:
as §2

Assay [13] has as its system F11. Put plainly: Agonist activity at TRPM8 in differentiated rat/mouse F11 cells assessed as increase in intracellular Ca2+ level at 0.3 to 100 uM by Fura-2-AM based fluorescence assay relative to menthol. Type of assay: cell-based. The procedure, abridged:
as §2

Assay [14] concerns F11. The assay can be described thus: Agonist activity at TRPM8 in differentiated rat/mouse F11 cells assessed as effect on intracellular Ca2+ level at 100 uM by Fura-2-AM based fluorescence assay in presence of TRPM8 antagonist BCTC. Type of assay: cell-based. Summed up:
(§5)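 Fura-2 ratiometric Ca2+ imaging in F11 cells differentiated ≥72 h in medium with 2% FBS and retinoic acid, on poly-L-lysine coverslips, at room temperature in Normal Krebs (mM: NaCl 160, KCl 5.5, CaCl2 1.5, MgSO4 1.2, HEPES 10, glucose 10, pH 7.4). Menthol 100 µM perfused alone, with BCTC co-perfusion, or in Ca2+-free solution plus 1 mM EDTA. Peak F/F0 quantified.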

Assay [15] in a line: (§6) Agonist activity at TRPM8 in differentiated rat/mouse F11 cells assessed as increase in intracellular Ca2+ level measured after 20 seconds by Fura-2-AM based fluorescence assay. Type of assay: cell-based. Summed up:
as §4

Assay [16] has as its system F11. The assay is described as §6. Type of assay: cell-based. Summed up: as §4
Assay [17] has as its system F11. Put plainly: Agonist activity at TRPM8 in differentiated rat/mouse F11 cells assessed as increase in intracellular Ca2+ level at 1 to 300 uM measured after 1 to 15 seconds by Fura-2-AM based fluorescence assay. Type of assay: cell-based. The procedure, abridged:
as §4

Assay [18] concerns F11. The assay can be described thus: Agonist activity at TRPM8 in differentiated rat/mouse F11 cells at 100 uM treated in Ca2+-free solution by Fura-2-AM based fluorescence assay. Type of assay: cell-based. Summed up:
as §5

Assay [19] relates to F11. Put plainly: Agonist activity at TRPM8 in differentiated rat/mouse F11 cells assessed as increase in intracellular Ca2+ level at 1 to 500 uM by Fura-2-AM based fluorescence assay relative to menthol. Type of assay: cell-based. Summed up: as §2

As usually defined, the EC50 is the concentration needed to bring the measured effect to its halfway point.

Regarding `Cc1cc(NCC(C)C)no1`, the Activity result in the assay on Mus musculus [1] (TDE = time-dependent effect) is “tde”; in the assay on F11 [5] it was “Dose-dependent effect”. The outcome in the assay with Mus musculus [2] and in the assay on Mus musculus [7] was inactive. In the assay with F11 [3], the Efficacy turned out to be 58%. Besides, the EC50 in assay [4] is 0.16 µM. Also, in the assay with Mus musculus [6], the outcome was Active.

In the case of `CC(C)CNc1ccon1`, in assay [4], the concentration for a half-maximal effect (EC50) was 13.2 µM. Also, the Activity result with F11 [5] was “Dose-dependent effect”. For the same molecule, the Efficacy in the assay on F11 [8] was found to be 72%.

With `CCCCNc1ccon1`, the EC50 in assay [4] was determined as 17.3 µM. Besides, the Activity result with F11 [5] was “Dose-dependent effect”. Besides, in the assay with F11 [8], the Efficacy was determined as 69%.

As to `CCCCNc1cc(C)on1`, the result in the assay on Mus musculus [1], in the assay on Mus musculus [2] and with Mus musculus [7] was inactive. In assay [4], the EC50 came out at 3.6 µM. Moreover, the Activity entry in the assay on F11 [5] is “Dose-dependent effect”. The Efficacy with F11 [9] is 89%. Moreover, the outcome in the assay with Mus musculus [6] was Active.

With `Cc1cc(NCc2ccccc2[N+](=O)[O-])no1`, in assay [4], the EC50 was found to be 12 µM. Besides, in the assay with F11 [5], the Activity result was “Dose-dependent effect”. In addition, in the assay on F11 [10], the Efficacy worked out at 66%.

Take `Cc1cc(NCc2ccccc2)no1`: the result in the assay with Mus musculus [1], in the assay with Mus musculus [2], with Mus musculus [6] and in the assay on Mus musculus [7] was inactive. The EC50 in assay [4] is 400 µM. Also, the Activity entry in the assay on F11 [5] was “Dose-dependent effect”. The Efficacy with F11 [11] was 82%.

Consider `Cc1cc(NC(C)C)no1`, for which the Activity entry is “tde” in the assay on Mus musculus [1] (TDE = time-dependent effect) and “Dose-dependent effect” with F11 [5]. Further, the result in the assay with Mus musculus [2] and in the assay with Mus musculus [7] was inactive. Also, the EC50 in assay [4] turned out to be 0.1 µM. Also, the Efficacy with F11 [12] is 53%. Moreover, the outcome in the assay on Mus musculus [6] was Active.

As to `Cc1cc(NCc2ccc([N+](=O)[O-])cc2)no1`, the EC50 in assay [4] amounted to 18.9 µM. The Activity entry in the assay with F11 [5] was “Dose-dependent effect”. The Efficacy in the assay with F11 [10] was 74%.

In the case of `Cc1cc(NCC2CCCCC2)no1`, the concentration giving a half-maximal response (EC50) in assay [4] was found to be 13.9 µM. Moreover, in the assay with F11 [5], the Activity entry is “Dose-dependent effect”. Further, the Efficacy in the assay on F11 [13] stood at 64%.

Turning to `CCCCNc1cc(C)no1`, in assay [4], the EC50 came to 100 µM. In addition, the Activity entry with F11 [5] is “Dose-dependent effect”. In addition, the Efficacy in the assay on F11 [11] was found to be 32%.

In the case of `Cc1cc(NCCC(C)C)no1`, the Activity result in the assay on Mus musculus [1] (TDE = time-dependent effect) is “tde”; in the assay with F11 [5] it was “Dose-dependent effect”. The result in the assay on Mus musculus [2] and with Mus musculus [7] was inactive. The EC50 in [4] was determined as 0.5 µM. In addition, in the assay on F11 [9], the Efficacy was found to be 66%. In addition, the outcome with Mus musculus [6] was Active.

In the case of `CC(C)[C@@H]1CC[C@@H](C)C[C@H]1O` [LEVOMENTHOL], the outcome in the assay with F11 [14], in the assay on Mus musculus [6], in the assay with F11 [18] and in the assay on Mus musculus [7] was inactive. The EC50 in assay [15] is 23.4 µM. Moreover, the Activity result in the assay with F11 [16] is “Dose-dependent effect”. The result in the assay on Mus musculus [2] and in the assay with F11 [17] was Active.

In the case of `Cc1cc(NCC(C)C)on1`, in assay [4], the EC50 was determined as 48.4 µM. The Activity result with F11 [5] was “Dose-dependent effect”. In addition, in the assay on F11 [19], the Efficacy stood at 36%.
